Laboratory results reported in ChEMBL document CHEMBL1123723, “S-[(N,N'-diarylamidino)methyl] diethyldithiocarbamates and related amides as potential radioprotectants” (J Med Chem, 1987).

How the values were obtained:
[1] = Antiradiation evaluation test was carried out in mice and lethal dose for antiradiation effect at 800 rads was evaluated by the x-ray.; format: ADME, organism-based; conditions: mouse, in vivo
[2] = system: Mus musculus; experiment: Antiradiation evaluation test was carried out in mice and percent of survival of animals after 30-day was determined at lowest dose of 150 mg/kg required for the highest survival rate.; format: functional; conditions: 720 h
[3] = species on record: Mus musculus; experiment: Antiradiation evaluation test was carried out in mice and mean survival time(MST) for mice that died over a 30 day period was determined.; format: functional
Outline: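 Mice (strain "H", both sexes, 23-25 g, 20 per group) were given the drug as a methylcellulose/Tween-80 suspension and exposed to 800-rad X-rays at 96 rads/min alongside untreated controls. The value is the mean survival time of the mice that died within the 30-day observation period.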

[4] = system: Mus musculus; experiment: Antiradiation evaluation test was carried out in mice and percent of survival of animals after 30-day was determined at lowest dose of 360 mg/kg required for the highest survival rate.; format: functional; conditions: 720 h
[5] = system: Mus musculus; experiment: Antiradiation evaluation test was carried out in mice and percent of survival of animals after 30-day was determined at lowest dose of 125 mg/kg required for the highest survival rate.; format: functional; conditions: 720 h
[6] = system: Mus musculus; experiment: Antiradiation evaluation test was carried out in mice and percent of survival of animals after 30-day was determined at lowest dose of 210 mg/kg required for the highest survival rate.; format: functional; conditions: 720 h
[7] = system: Mus musculus; experiment: Antiradiation evaluation test was carried out in mice and percent of survival of animals after 30-day was determined at lowest dose of 340 mg/kg required for the highest survival rate.; format: functional; conditions: 720 h
[8] = system: Mus musculus; experiment: Antiradiation evaluation test was carried out in mice and percent of survival of animals after 30-day was determined at lowest dose of 250 mg/kg required for the highest survival rate.; format: functional; conditions: 720 h
[9] = system: Mus musculus; experiment: Antiradiation evaluation test was carried out in mice and percent of survival of animals after 30-day was determined at lowest dose of 280 mg/kg required for the highest survival rate.; format: functional; conditions: 720 h

CCN(CC)C(=S)SC/C(=N\c1ccccc1)Nc1ccc(OC)cc1
LD50 [1]: 780 mg/kg | survival at 150 mg/kg [2]: 10% | MST [3]: 10.8 days

CCN(CC)C(=S)SC/C(=N\c1ccccc1)Nc1ccccc1
LD50 [1]: 840 mg/kg | survival at 150 mg/kg [2]: 5% | MST [3]: 8.1 days

CCOc1ccc(/N=C(\CSC(=S)N(CC)CC)Nc2ccc(OCC)cc2)cc1
LD50 [1]: 1240 mg/kg | survival at 360 mg/kg [4]: 70% | MST [3]: 13.5 days

CCN(CC)C(=S)SC/C(=N\c1ccccc1)Nc1ccc(C)cc1
LD50 [1]: 720 mg/kg | survival at 125 mg/kg [5]: 10% | MST [3]: 9.6 days

CCOc1ccc(N/C(CSC(=S)N(CC)CC)=N/c2ccc(C)cc2)cc1
LD50 [1]: 850 mg/kg | survival at 210 mg/kg [6]: 25% | MST [3]: 10.5 days

CCN(CC)C(=S)SC/C(=N\c1ccc(OC)cc1)Nc1ccc(OC)cc1
LD50 [1]: 1370 mg/kg | survival at 340 mg/kg [7]: 60% | MST [3]: 14.3 days

CCN(CC)C(=S)SC/C(=N\c1ccc(C)cc1)Nc1ccc(C)cc1
LD50 [1]: 970 mg/kg | survival at 210 mg/kg [6]: 0% | MST [3]: 6.1 days

CCN(CC)C(=S)SC/C(=N\c1ccc(C)cc1)Nc1ccc(OC)cc1
LD50 [1]: 970 mg/kg | survival at 250 mg/kg [8]: 40% | MST [3]: 9.8 days

CCOc1ccc(N/C(CSC(=S)N(CC)CC)=N/c2ccc(OC)cc2)cc1
LD50 [1]: 1270 mg/kg | survival at 280 mg/kg [9]: 60% | MST [3]: 13.5 days

CCOc1ccc(N/C(CSC(=S)N(CC)CC)=N/c2ccccc2)cc1
LD50 [1]: 800 mg/kg | survival at 150 mg/kg [2]: 35% | MST [3]: 9.1 days
